What all share (assay type): functional
The subject of one assay is Bacillus subtilis. Kind of assay: Antibacterial activity against Bacillus subtilis MTCC 121 at 10 ug per disk after 24 hrs by disc diffusion method. To be noted: for zone of inhibition at 10 µg/disc: MTCC 121, 24 h, read-out: DIZ. The method, boiled down: (§1)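 Standard 0.5 McFarland inoculum spread evenly over nutrient agar plates with a sterile L-shaped glass spreader. Plates incubated 24 h at 37 °C. Gentamicin as reference standard. Read-out: zone of inhibition in mm, measured in triplicate and compared with control and standard.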
On the technique in general: In agar diffusion tests the substance spreads into inoculated agar from a disc or well.

Another assay concerns Klebsiella pneumoniae. Kind of assay: Antibacterial activity against Klebsiella pneumoniae MTCC 618 at 10 ug per disk after 24 hrs by disc diffusion method. The settings on record: for zone of inhibition at 10 µg/disc: MTCC 618, 24 h, read-out: DIZ. The method, boiled down: as §1
In the next assay the test system is Aspergillus flavus. Kind of assay: Antifungal activity against Aspergillus flavus MTCC 8188 at 10 ug per disk after 2 to 3 days by disc diffusion method. To be noted: for zone of inhibition at 10 µg/disc: read-out: DIZ. The procedure, abridged: (§2)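 Fungal inoculum: a loopful of each strain suspended in saline, spread evenly on yeast extract potato dextrose agar with a sterile glass spreader. Sterile 5 mm discs loaded with test compound in DMSO placed on the agar. Plates incubated 2–3 days at room temperature. Nystatin as reference standard. Zones of inhibition measured and compared with control and standard.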

The test system of the next assay is Candida albicans. Kind of assay: Antifungal activity against Candida albicans MTCC 7253 at 10 ug per disk after 2 to 3 days by disc diffusion method. To be noted: read-out: DIZ. The procedure, abridged: as §2
The next assay concerns Staphylococcus aureus. Kind of assay: Antibacterial activity against Staphylococcus aureus MTCC 1430 at 10 ug per disk after 24 hrs by disc diffusion method. To be noted: MTCC 1430, 24 h, read-out: DIZ. The method, boiled down: as §1
The test system of another assay is Pseudomonas aeruginosa. Kind of assay: Antibacterial activity against Pseudomonas aeruginosa MTCC 2453 at 10 ug per disk after 24 hrs by disc diffusion method. To be noted: MTCC 2453, 24 h, read-out: DIZ. The method, boiled down: as §1
Another assay deals with Escherichia coli. Description: Antibacterial activity against Escherichia coli MTCC 1573 at 10 ug per disk after 24 hrs by disc diffusion method. To be noted: MTCC 1573, 24 h, read-out: DIZ. The procedure, abridged: as §1

Drawing on ChEMBL document CHEMBL2203022, “Design, synthesis and antimicrobial evaluation of novel 1-benzyl 2-butyl-4-chloroimidazole embodied 4-azafluorenones via molecular hybridization approach” (2012), this text covers zone of inhibition and inhibition zone (IZ) for 17 compounds.

For the compound `CCCCc1nc(Cl)c(-c2cc(-c3ccc4ccccc4c3)nc3c2C(=O)c2ccccc2-3)n1Cc1ccccc1`, the zone of inhibition at 10 µg/disc was determined as 9 mm in the assay with Bacillus subtilis; 12 mm in the assay on Klebsiella pneumoniae; 6 mm in the assay with Aspergillus flavus; 10 mm in the assay on Candida albicans; 12 mm in the assay with Staphylococcus aureus; 13 mm in the assay with Pseudomonas aeruginosa. Also, in the assay on Escherichia coli, the zone of inhibition at 10 µg/disc is 8 mm.

In the case of `CCCCc1nc(Cl)c(-c2cc(-c3cn(S(=O)(=O)c4ccc(C)cc4)c4ccccc34)nc3c2C(=O)c2ccccc2-3)n1Cc1ccccc1`, the zone of inhibition at 10 µg/disc in the assay with Bacillus subtilis was 7 mm; with Klebsiella pneumoniae it was 12 mm; with Aspergillus flavus, 11 mm; in the assay on Candida albicans it was 13 mm; in the assay on Staphylococcus aureus, 10 mm; in the assay with Pseudomonas aeruginosa, 7 mm. Besides, in the assay on Escherichia coli, the zone of inhibition at 10 µg/disc is 8 mm.

Regarding `CCCCc1nc(Cl)c(-c2cc(-c3cccc4ccccc34)nc3c2C(=O)c2ccccc2-3)n1Cc1ccccc1`, the zone of inhibition at 10 µg/disc is 10 mm in the assay on Bacillus subtilis; 12 mm in the assay with Klebsiella pneumoniae; 5 mm in the assay on Aspergillus flavus; 12 mm with Candida albicans; 12 mm with Staphylococcus aureus; 6 mm in the assay on Pseudomonas aeruginosa. In addition, the zone of inhibition at 10 µg/disc in the assay with Escherichia coli is 9 mm.

Turning to `CCCCc1nc(Cl)c(-c2cc(-c3ccc(Br)cc3)nc3c2C(=O)c2ccccc2-3)n1Cc1ccccc1`, the zone of inhibition at 10 µg/disc in the assay on Bacillus subtilis is 9 mm; in the assay on Klebsiella pneumoniae, 12 mm; in the assay with Aspergillus flavus, 7 mm; with Candida albicans, 10 mm; in the assay on Staphylococcus aureus, 12 mm; with Pseudomonas aeruginosa it was 6 mm. For the same compound, in the assay on Escherichia coli, the zone of inhibition at 10 µg/disc amounted to 9 mm.

As to GENTAMICIN, the inhibition zone (IZ) was determined as 14 mm in the assay on Bacillus subtilis and 19 mm in the assay on Klebsiella pneumoniae.

In the case of `CCCCc1nc(Cl)c(-c2cc(-c3ccc(Br)s3)nc3c2C(=O)c2ccccc2-3)n1Cc1ccccc1`, the zone of inhibition at 10 µg/disc with Bacillus subtilis was determined as 9 mm; with Klebsiella pneumoniae it was 12 mm; in the assay with Aspergillus flavus it was 7 mm; with Candida albicans it was 9 mm; in the assay on Staphylococcus aureus it was 12 mm; in the assay on Pseudomonas aeruginosa, 13 mm. Also, the zone of inhibition at 10 µg/disc with Escherichia coli was 8 mm.

For the compound `CCCCc1nc(Cl)c(-c2cc(-c3ccc(OC)cc3)nc3c2C(=O)c2ccccc2-3)n1Cc1ccccc1`, the zone of inhibition at 10 µg/disc turned out to be 9 mm in the assay on Bacillus subtilis; 11 mm in the assay on Klebsiella pneumoniae; 6 mm in the assay on Aspergillus flavus; 12 mm with Candida albicans; 10 mm with Staphylococcus aureus; 9 mm with Pseudomonas aeruginosa. Also, in the assay with Escherichia coli, the zone of inhibition at 10 µg/disc worked out at 8 mm.

With `CCCCc1nc(Cl)c(-c2cc(-c3ccc([N+](=O)[O-])cc3)nc3c2C(=O)c2ccccc2-3)n1Cc1ccccc1`, the zone of inhibition at 10 µg/disc is 10 mm in the assay with Bacillus subtilis; 10 mm in the assay on Klebsiella pneumoniae; 6 mm in the assay on Aspergillus flavus; 11 mm with Candida albicans; 10 mm in the assay on Staphylococcus aureus; 10 mm in the assay with Pseudomonas aeruginosa. For the same compound, in the assay on Escherichia coli, the zone of inhibition at 10 µg/disc was found to be 8 mm.

For `CCCCc1nc(Cl)c(-c2cc(-c3cc(OC)c(OC)c(OC)c3)nc3c2C(=O)c2ccccc2-3)n1Cc1ccccc1`, the zone of inhibition at 10 µg/disc stood at 9 mm with Bacillus subtilis; 11 mm in the assay on Klebsiella pneumoniae; 6 mm in the assay with Aspergillus flavus; 10 mm in the assay with Candida albicans; 12 mm in the assay with Staphylococcus aureus; 7 mm in the assay with Pseudomonas aeruginosa. The zone of inhibition at 10 µg/disc with Escherichia coli was found to be 9 mm.

For the compound `CCCCc1nc(Cl)c(-c2cc(-c3cccc(Br)n3)nc3c2C(=O)c2ccccc2-3)n1Cc1ccccc1`, the zone of inhibition at 10 µg/disc with Bacillus subtilis turned out to be 8 mm; with Klebsiella pneumoniae, 9 mm; with Aspergillus flavus it was 9 mm; with Candida albicans, 11 mm; in the assay on Staphylococcus aureus, 12 mm; with Pseudomonas aeruginosa, 12 mm. Besides, the zone of inhibition at 10 µg/disc with Escherichia coli turned out to be 9 mm.

In the case of `CCCCc1nc(Cl)c(-c2cc(-c3ccc(C)cc3)nc3c2C(=O)c2ccccc2-3)n1Cc1ccccc1`, the zone of inhibition at 10 µg/disc came out at 8 mm in the assay with Bacillus subtilis; 11 mm in the assay with Klebsiella pneumoniae; 7 mm with Aspergillus flavus; 10 mm in the assay with Candida albicans; 10 mm with Staphylococcus aureus; 8 mm in the assay with Pseudomonas aeruginosa. The zone of inhibition at 10 µg/disc with Escherichia coli turned out to be 9 mm.

For `CCCCc1nc(Cl)c(-c2cc(-c3cccs3)nc3c2C(=O)c2ccccc2-3)n1Cc1ccccc1`, the zone of inhibition at 10 µg/disc in the assay with Bacillus subtilis stood at 10 mm; in the assay on Klebsiella pneumoniae it was 10 mm; in the assay with Aspergillus flavus, 5 mm; with Candida albicans it was 10 mm; in the assay on Staphylococcus aureus, 10 mm; in the assay with Pseudomonas aeruginosa, 11 mm. In the assay with Escherichia coli, the zone of inhibition at 10 µg/disc amounted to 9 mm.

On to `CCCCc1nc(Cl)c(-c2cc(-c3ccco3)nc3c2C(=O)c2ccccc2-3)n1Cc1ccccc1`, for which the zone of inhibition at 10 µg/disc with Bacillus subtilis was found to be 8 mm; with Klebsiella pneumoniae, 15 mm; in the assay with Aspergillus flavus, 10 mm; in the assay with Candida albicans it was 13 mm; in the assay with Staphylococcus aureus it was 15 mm; with Pseudomonas aeruginosa it was 14 mm. In addition, the zone of inhibition at 10 µg/disc with Escherichia coli is 8 mm.

`CCCCc1nc(Cl)c(-c2cc(-c3ccccc3)nc3c2C(=O)c2ccccc2-3)n1Cc1ccccc1`: the zone of inhibition at 10 µg/disc in the assay with Bacillus subtilis was found to be 8 mm; in the assay with Klebsiella pneumoniae, 11 mm; in the assay on Aspergillus flavus, 8 mm; in the assay with Candida albicans, 10 mm; in the assay with Staphylococcus aureus it was 12 mm; in the assay on Pseudomonas aeruginosa, 10 mm. Further, in the assay on Escherichia coli, the zone of inhibition at 10 µg/disc is 9 mm.

On to NYSTATIN, for which the inhibition zone (IZ) in the assay on Aspergillus flavus was 9 mm.

For `CCCCc1nc(Cl)c(-c2cc(-c3ccc4oc5ccccc5c4c3)nc3c2C(=O)c2ccccc2-3)n1Cc1ccccc1`, the zone of inhibition at 10 µg/disc with Bacillus subtilis came out at 9 mm; with Klebsiella pneumoniae, 13 mm; in the assay with Aspergillus flavus, 7 mm; in the assay on Candida albicans, 10 mm; with Staphylococcus aureus, 11 mm; in the assay on Pseudomonas aeruginosa it was 13 mm. Also, the zone of inhibition at 10 µg/disc with Escherichia coli is 9 mm.

For `CCCCc1nc(Cl)c(-c2cc(-c3ccc4sc5ccccc5c4c3)nc3c2C(=O)c2ccccc2-3)n1Cc1ccccc1`, the zone of inhibition at 10 µg/disc with Bacillus subtilis was determined as 9 mm; in the assay with Klebsiella pneumoniae it was 11 mm; in the assay on Aspergillus flavus, 10 mm; with Candida albicans it was 14 mm; in the assay with Staphylococcus aureus it was 12 mm; in the assay with Pseudomonas aeruginosa it was 7 mm. The zone of inhibition at 10 µg/disc in the assay with Escherichia coli came out at 8 mm.
